Hits are enriched below; roughly 2.7% of the tested compounds scored in any of these assays.
NR2E3 ag-1: agonists of human NR2E3 nuclear receptor. CHO-S Gal4-NCOR/VP16-NR2E3 two-hybrid, luciferase. inhibition of corepressor binding, % at 3.98 µM. 360,000 compounds, 0.35% hits;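 active means inhibition above the mean of all tested compounds plus 3 SD, cut at about 70% in these data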;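 further: higher means lower luciferase signal from less NR2E3 corepressor binding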
NR1D1 modulator: modulators of human Rev-erb alpha DNA binding | P20393 | Rev-erbα–FITC-DNA binding, fluorescence polarization, 90 min | activity, % at 10 µM | 370,000 compounds, 0.79% hits | AID 1259318;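 active means activity above about 14%, limit read from the data; passing the limit was not always enough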
MC4R barr agon: agonists of human melanocortin 4 receptor (MC4R) beta-arrestin. P32245. U2OS MC4R beta-arrestin complementation, luminescence; percent of melanotan II response, DMSO zero. activation, % at 8.9 µM. 360,000 compounds, 0.98% hits. AID 540308;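 active means activation above a per-plate cutoff, the mean activation of sample wells on that plate plus 3 SD, cut at about 8% in these data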
Target sequence (P32245 whole entry, looked up): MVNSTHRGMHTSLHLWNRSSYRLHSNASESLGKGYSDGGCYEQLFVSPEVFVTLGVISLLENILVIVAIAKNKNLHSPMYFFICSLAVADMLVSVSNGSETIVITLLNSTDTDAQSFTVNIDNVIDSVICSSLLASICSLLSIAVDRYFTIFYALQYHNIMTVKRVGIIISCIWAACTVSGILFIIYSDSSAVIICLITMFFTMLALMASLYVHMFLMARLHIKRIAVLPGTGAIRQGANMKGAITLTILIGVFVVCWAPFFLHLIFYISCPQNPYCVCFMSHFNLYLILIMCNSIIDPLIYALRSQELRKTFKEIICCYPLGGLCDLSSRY
NR2E3 ag-2: NR2E3 (human) agonism. Q9Y5X4. GST-NR2E3/biotin-RetCOR TR-FRET, 1536-well. inhibition of corepressor binding, % at 4.78 µM. 320,000 compounds, 0.12% hits;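 active means percent inhibition above the cutoff of mean plus 3 SD of all tested compounds, set per screening campaign, cut at about 20% in these data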
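Material: NR2E3–RetCOR corepressor complex / Incubation: Compound–protein incubation for 5 h at 4 °C / Dosing: compound at 4.8 µM, single dose / Detection: time-resolved FRET / Benchmarks: high control biotin, low control 0.6% DMSO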
PG9 Ab binder: small molecules binding HIV-1 gp120 antibody PG9 | TR-FRET gp120-PG9 antibody binding | inhibition, % at 6.7 µM | 360,000 compounds, 0.43% hits; in the data active means inhibition above about 8.5%
MC4R antagonist: blocks human MC4R cAMP signaling. P32245. MC4R-expressing cells, MTII-stimulated cAMP, LANCE TR-FRET. inhibition, % at 6.5 µM. 360,000 compounds, 0.48% hits. AID 540295;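 active means inhibition above its plate's cutoff, the mean of tested wells on that plate plus 3 SD, cut at about 29% in these data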
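System – human MC4R-expressing U2OS cells · Also added – Melanotan II · Dosing – one concentration, 6.5 µM nominal · Timing – 30-min compound, 1-h challenge, 1-h detection, room temperature · Measured by – Eu-cAMP/anti-cAMP TR-FRET, emission 671 nm · Replicates – singlicate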
MC4R barr ag: human MC4R beta-arrestin agonism confirmation. shares compounds with MC4R barr agon. U2OS MC4R beta-arrestin recruitment, luminescence; scaled DMSO 0%, Melanotan II 100%. activation, % at 8.9 µM. 2,400 compounds, 31% hits. AID 602192;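 active means mean activation across replicates above the hit cutoff set in the earlier primary screen, cut at about 8% in these data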
MOR DOR agonist: activates mu-delta opioid heterodimer, MC4R agonist counter-screen | shares compounds with MC4R barr agon | U2OS PathHunter beta-arrestin, beta-gal luminescence; percent of deltorphin B response, DMSO zero | activation, % at 9.2 µM | 2,400 compounds, 5.8% hits | AID 602194;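 active means mean activation across replicates exceeds the hit threshold derived in the earlier primary screen, cut at about 18% in these data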
Each line names hits and unclear results; the compound was inactive in the other large screens (follow-up assays come after a bar, where shown).

Cc1cc(C)cc(N(CC(=O)NCc2ccccc2Cl)S(=O)(=O)c2c(C)[nH]c(=O)[nH]c2=O)c1	none
O=C(CCc1ccccc1)OCC(=O)c1ccc(Br)cc1	none
CN(Cc1nc2c(s1)CCCC2)C(=O)CCc1nnc(-c2ccccc2)o1	none
CC(C)(C)C1CCc2onc(C(=O)NC3CCCC3)c2C1 (centres undefined)	none
CCN(CC)C1CCN(c2nc3nonc3nc2NCCOC)C1 (centres undefined)	none
O=C(COC(=O)/C=C/c1cccs1)Nc1ccc2ccccc2c1	MC4R barr agon 16 | MC4R barr ag inactive | MOR DOR agonist inactive
COc1ccccc1C1C(C(=O)c2ccc(C)o2)=C(O)C(=O)N1c1cc(C)on1 (centres undefined)	none
Cc1cccc(N2CCN(S(=O)(=O)c3ccc4[nH]c(=O)ccc4c3)CC2)c1C	none
CCOCc1c(C(=O)OCC(=O)NCc2ccc(F)cc2)oc2ccccc12	MC4R barr agon 14 | MC4R barr ag inactive | MOR DOR agonist inactive
O=C(Nc1ccccc1OC(F)F)c1oc2ccccc2c1COc1ccccc1	MC4R barr agon 27 | MC4R barr ag 14 | MOR DOR agonist inactive
Cc1ccc(NC(=O)c2ccc(NCc3ccco3)c([N+](=O)[O-])c2)cc1Cl	MC4R barr agon 11 | MC4R barr ag 25 | MOR DOR agonist 26
COc1cc2c(-c3ccccc3O)nc3c(c(C)nn3-c3ccccc3)c2cc1OC	MC4R barr agon 11 | MC4R barr ag inactive | MOR DOR agonist 20
c1ccc(-c2nnc(-c3c[nH]c4ccccc34)nc2-c2ccccc2)cc1	MC4R barr agon 15 | MC4R barr ag inactive | MOR DOR agonist inactive
CCC(C)NC(=O)c1c(N)n(/N=C/c2cccnc2)c2nc3ccccc3nc12 (centres undefined)	MC4R barr agon 13 | MC4R barr ag 28 | MOR DOR agonist inactive
NC(Cc1ccc(C(F)(F)F)cc1)c1csc(Nc2ccc(C(=O)NCc3ccco3)cn2)n1 (centres undefined)	MC4R barr agon 16 (no result: NR2E3 ag-2) | MC4R barr ag 32 | MOR DOR agonist inactive
Cc1ccc(SCC(=O)NC(=O)Nc2ccc3c(c2)OCCO3)cc1C	MC4R barr agon 15 | MC4R barr ag inactive | MOR DOR agonist inactive
Cc1cc(OCCN2CCC(Cc3ccccc3)CC2)ccc1[N+](=O)[O-]	MC4R barr agon 14 | MC4R barr ag inactive | MOR DOR agonist inactive
c1ccc(Sc2ncnc3ccccc23)cc1	none
CC(=O)Nc1ccc(Cl)cc1-c1ccccc1	none (no result: NR2E3 ag-2)
Cc1nc(NC(=O)CSc2nc3cccnc3n2C2CCCCC2)sc1C	MC4R barr agon 9.6 | MC4R barr ag inactive | MOR DOR agonist inactive
CCCCN(C)C(=O)c1ccc(Nc2nc(C(N)Cc3ccc(C(F)(F)F)cc3)cs2)nc1 (centres undefined)	MC4R barr agon 30 (no result: NR2E3 ag-2) | MC4R barr ag 23 | MOR DOR agonist 35
CCOC(=O)N1CCC(N2C(=O)c3ccc(C(=O)Nc4cccc(OC)c4)cc3C2=O)CC1	MC4R barr agon 12 | MC4R barr ag inactive | MOR DOR agonist inactive
CCSc1ccc(-c2cc(NC=O)c3ncc(-c4cccc(C(=O)N(C)C)c4)n3c2)cc1	MC4R barr agon 10 (no result: NR2E3 ag-2) | MC4R barr ag 9.1 | MOR DOR agonist inactive
CCOC(=O)C1(Cc2cccc(OC)c2)CCN(C/C=C/c2ccc(OC)cc2)CC1	none
COCCNC(=S)N1CCC(c2nc(-c3ccc(N(C)C)cc3)no2)CC1	none
Fc1ccc(NC(=S)Nc2ccccc2N2CCOCC2)cc1Cl	none
O=C(Nc1nc2ccccc2n1CCOc1ccccc1)c1ccco1	none
CC1(C)OC(c2ccccc2)=C/C(=C/C=Nc2ccccc2)O1	none
COc1ccc(/C=N/n2c(C)nc3ccccc3c2=O)cc1	none
